Screening results (PubChem)
This is a sample that favours compounds with a hit; in the whole collection about 3.2% have one here.
HTRA1 inhibitor: HTRA1 (human) protease inhibition | Q92743 | recombinant HTRA1, FP-rhodamine activity-based probe, fluorescence polarization | inhibition, % at 5.96 µM | 0.5% of 340,000 active; in the data active = inhibition above about 36%
Target sequence (Q92743 whole entry, looked up): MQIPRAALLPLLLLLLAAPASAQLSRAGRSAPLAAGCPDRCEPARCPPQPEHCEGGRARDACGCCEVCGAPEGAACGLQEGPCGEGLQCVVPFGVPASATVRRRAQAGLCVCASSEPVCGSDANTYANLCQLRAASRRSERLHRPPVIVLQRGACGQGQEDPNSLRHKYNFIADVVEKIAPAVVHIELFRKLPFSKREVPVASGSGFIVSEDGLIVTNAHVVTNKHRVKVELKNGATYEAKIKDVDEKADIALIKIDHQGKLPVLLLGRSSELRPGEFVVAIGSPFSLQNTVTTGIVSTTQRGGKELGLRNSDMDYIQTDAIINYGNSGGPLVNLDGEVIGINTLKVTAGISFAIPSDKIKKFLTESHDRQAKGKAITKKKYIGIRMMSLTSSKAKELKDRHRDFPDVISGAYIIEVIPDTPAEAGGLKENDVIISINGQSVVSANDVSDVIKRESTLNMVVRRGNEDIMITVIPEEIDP
LEDGF integ inh: blocks HIV-1 LEDGF/p75-dependent DNA integration; TR-FRET IN-LEDGF/p75 DNA integration, Eu/Cy5; inhibition, % at 3.7 µM; AID 743269; 0.64% of 370,000 active;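 active = inhibition above the screen-wide mean plus 3 SD, cut at about 13% in these data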;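 note: signal is the Cy5 over europium emission ratio at 671 and 618 nm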
rCAG binder: molecules binding r(CAG) RNA repeats; r(CAG) RNA repeat, TO-PRO-1 dye displacement fluorescence; inhibition, % at 3 µM; 1.3% of 370,000 active;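 active = inhibition above the plate cutoff, the mean of all test compounds on that plate plus 3 SD, cut at about 35% in these data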;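 note: higher means more dye released from RNA so lower well fluorescence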
mABHD4 FP: inhibitors of mouse ABHD4; Q8VD66; inhibition, % at 8.92 µM; AID 720543; purified mABHD4, FP-Rh probe fluorescence polarization; 0.54% of 370,000 active;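 active = inhibition exceeding the mean over every tested compound plus 3 SD, cut at about 30% in these data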
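Test system: mABHD4 protein | Buffer or medium: HEPES pH 7.0 buffer, 150 mM NaCl, 0.01% Pluronic F-127 | Probe or stimulus: FP-Rh fluorescent activity-based probe, added after compound pre-incubation | Timing: Pre-incubation 45 min, probe exposure 60 min, at 25 °C | Technique: Fluorescence polarization, excitation 525 nm, emission 598 nm, BODIPY TMR filters | Repeats: Single well per compound (singlicate)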
DAGLB inh: blocks human DAGLB lipase activity. HEK293T DAGLB membrane lysate, EnzChek fluorogenic substrate. inhibition, % at 5.17 µM. Q8NCG7. 0.059% of 340,000 active; in the data active = inhibition above about 34%
PRMT1 FP inh: blocks human protein arginine methyltransferase 1; 1.3% of 370,000 active; recombinant PRMT1, activity-based probe fluorescence polarization; inhibition, % at 2.79 µM; Q99873; AID 652257;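 active = inhibition above about 21% made by adding two undisclosed values, limit read from the data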
PRMT1 inh conf: PRMT1 (human) inhibition, FP confirmation; shares compounds with PRMT1 FP inh; recombinant His-PRMT1, activity-based probe fluorescence polarization; inhibition, % at 2.79 µM; 42% of 3,300 active; AID 687036;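 active = mean inhibition across replicates above the hit cutoff derived for the earlier primary screen, cut at about 22% in these data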
Each line names hits and unclear results; the compound was inactive in the other large screens (follow-up assays come after a bar, where shown).

O=C(CCSc1ccc(Cl)cc1)c1ccco1	PRMT1 FP inh 41 | PRMT1 inh conf 66
CC1=C(C(=O)Nc2ccccc2)C(c2ccc(O)cc2)N2C(=O)CSC2=N1 (configuration not stated)	PRMT1 FP inh 26 | PRMT1 inh conf 29
Nc1ccc2nc(-c3cccnc3)[nH]c2c1	none
CCOC(=O)C1=C(COC(=O)CNS(=O)(=O)c2ccc(C)cc2)NC(=O)NC1C (configuration not stated)	none
O=C(O)CCSc1nc2ccccc2s1	none
CCN(CC)CCn1c2ccccc2c2n[nH]c(=S)nc21	PRMT1 FP inh 85 | PRMT1 inh conf 58
COc1ccc(C(=O)Nc2ccccc2C(=O)NCCN2CCOCC2)cc1OC	PRMT1 FP inh 25 | PRMT1 inh conf inactive
O=C(CC(c1ccccc1)c1ccccc1)N1CCN(c2ccccn2)CC1	none
Cc1ccc(Cn2c(=S)[nH]c3ccc(N4CCOCC4)cc3c2=O)o1	PRMT1 FP inh 69 | PRMT1 inh conf 61
O=c1c2ccccc2nnn1CSc1nc2ccccc2c(=O)n1CCCO	PRMT1 FP inh 25 | PRMT1 inh conf inactive
CC(=O)Nc1ccc(S(=O)(=O)N(C)c2ccc(OCC(=O)Nc3ccccc3C(C)=O)cc2)cc1	none
O=C(CCc1ccc(O)cc1)NNC(=S)NCCc1ccccc1	none
COc1ccc(OC)c(CNC(=O)C2CCCN(c3ncnc4c3nc3n4CCCCC3)C2)c1 (configuration not stated)	none
C=CCc1cccc2cc(C(=O)Nc3ccccc3C(=O)O)c(=O)oc12	rCAG binder 38, PRMT1 FP inh 36 (no result: HTRA1 inhibitor, DAGLB inh) | PRMT1 inh conf inactive
Cn1nnnc1SCC(=O)Nc1ccc(Br)cc1Cl	none
Cn1cnc([N+](=O)[O-])c1NC(C)(C)C	none
Cn1c(=O)c(NC2CCCCC2)c2c3c(cccc31)C(=O)c1ccccc1-2	PRMT1 FP inh 77 | PRMT1 inh conf 41
Cc1cnc(NC(=O)CSc2nnc(COc3c(C)cccc3C)o2)s1	PRMT1 FP inh 38 | PRMT1 inh conf inactive
COc1ccccc1NC(=O)Cc1noc(CN(C)Cc2cccs2)n1	none
Brc1ccc2nc(-c3ccco3)c(Cc3ccccc3)n2c1	PRMT1 FP inh 42 (no result: HTRA1 inhibitor, DAGLB inh) | PRMT1 inh conf inactive
CCOC(=O)C1=CCN(S(=O)(=O)c2ccc(C)cc2)C1c1ccccc1 (configuration not stated)	none (no result: HTRA1 inhibitor, DAGLB inh)
Cc1ccc(/C=C2\SC(=S)N(c3c(C)n(C)n(-c4ccccc4)c3=O)C2=O)cc1	none
Cc1cc(=O)[nH]c(SCc2nnnn2-c2ccc(Cl)cc2)n1	PRMT1 FP inh 36.8 | PRMT1 inh conf 55.2
O=C1CC(Sc2nnc(-c3ccccc3)o2)C(=O)N1c1ccccc1 (configuration not stated)	PRMT1 FP inh 68 | PRMT1 inh conf 60
Cc1c(CCC(=O)O)c(=O)oc2cc3occ(C(C)(C)C)c3cc12	none
Cc1ccc(S(=O)(=O)N2CCOCC2)cc1C(=O)OCC(=O)N(Cc1ccccc1)C(C)C	none
CCOC(=O)N1CCN(S(=O)(=O)c2ccc(C(=O)Nc3nc4ccccc4s3)cc2)CC1	none
CC(C)C(c1nnnn1Cc1ccc(F)cc1)N1CCN(c2ccc(O)cc2)CC1 (configuration not stated)	PRMT1 FP inh 27.6 (no result: HTRA1 inhibitor, DAGLB inh) | PRMT1 inh conf inactive
O=C1C=C(C2CCCCC2)C(=O)c2ccccc21	PRMT1 FP inh 30.9 | PRMT1 inh conf inactive
COC(=O)c1sc(NC(=O)c2ccc3c(c2)OCO3)c(C#N)c1C	none
COC(=O)c1c(-c2cccnc2)csc1NC(=O)c1cc(C)on1	PRMT1 FP inh 29 | PRMT1 inh conf inactive
CCOC(=O)c1ccoc1CSCc1ccc(C(=O)OC)o1	PRMT1 FP inh 39 | PRMT1 inh conf 45
